In ChEMBL document CHEMBL4145607, “Tamarixetin Exhibits Anti-inflammatory Activity and Prevents Bacterial Sepsis by Increasing IL-10 Production” (J Nat Prod, 2018):
The source made the active and inactive calls.

How the values were obtained:
Mus musculus [1] = assay: Antiseptic activity in Balb/c mouse model of Escherichia coli K1 infection-induced sepsis assessed as reduction in bacterial count in kidneys at 50 mg/kg, ip pretreated for 1 hr followed by Escherichia coli K1 infection measured after 12 hrs; format: functional, organism-based
In short: (§1)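 BALB/c mice dosed i.p. 1 h before i.p. E. coli K1 (1 × 10^6 CFU per mouse); killed at 12 h. Lungs and kidneys removed aseptically into 1 mL sterile PBS, homogenised on ice, diluted 1:1000 in PBS, 10 μL plated on LB agar, 24 h at 37 °C, colonies counted.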

Mus musculus [2] = assay: Antiseptic activity in Balb/c mouse model of Escherichia coli K1 infection-induced sepsis assessed as increase in survival rate at 1 mg/kg, ip pretreated for 1 hr followed by Escherichia coli K1 infection measured over 72 hrs relative to control; format: functional
In short: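 BALB/c mice dosed i.p. 1 h before i.p. E. coli K1 strain RS218 (O18:K1:H7) challenge, 1 × 10^7 CFU per mouse, diluted in LB broth; n = 10; survival monitored over 72 h.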

BMDC = assay: Inhibition of LPS-induced immune response in C57BL/6 mouse BMDC assessed as increase in IL10 secretion at 25 uM pretreated for 30 mins followed by LPS-challenge measured after 6 hrs by ELISA; format: functional, cell-based
In short: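 Bone marrow from 6-week-old female C57BL/6 mice, RBC-lysed, cultured in RPMI-1640/10% FBS with 10 ng·mL−1 rmGM-CSF, 37 °C, 5% CO2; medium refreshed days 3 and 5. DCs pretreated 30 min with compound, then LPS 50 ng·mL−1 for 6 h; supernatant IL-10 by sandwich ELISA; means ± SEM.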

Mus musculus [3] = assay: Antiseptic activity in Balb/c mouse model of Escherichia coli K1 infection-induced sepsis assessed as reduction in bacterial count in lungs at 50 mg/kg, ip pretreated for 1 hr followed by Escherichia coli K1 infection measured after 12 hrs; format: functional, organism-based; in short: as §1
Mus musculus [4] = assay: Antiseptic activity in Balb/c mouse model of Escherichia coli K1 infection-induced sepsis assessed as reduction in serum endotoxin level at 50 mg/kg, ip pretreated for 1 hr followed by Escherichia coli K1 infection measured after 12 hrs by chromogenic assay; format: functional, organism-based
In short: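 BALB/c mice dosed i.p. 1 h before i.p. E. coli K1 (1 × 10^6 CFU per mouse), sera taken at 12 h. Serum diluted 10-fold in endotoxin-free PBS, LAL chromogenic end-point assay; background subtracted, quantified against E. coli endotoxin standard, reported as EU·mL−1.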

O=c1c(O)c(-c2ccc(O)c(O)c2)oc2cc(O)cc(O)c12
inactive: Activity (Mus musculus [1]) | Activity (Mus musculus [2]) | inhibition (BMDC) | Activity (Mus musculus [3]) | Activity (Mus musculus [4])
